Experimental data from article PMC3445631 (Bioorganic & medicinal chemistry letters, 2012).

How the values were obtained:
hCB2 = hCB2 (Homo sapiens, UniProt P34972); test: Photolabeling of hCB2; format: binding
mCB2 receptor = mCB2 receptor (Mus musculus, UniProt P47936); test: Photolabeling of mCB2; format: binding; settings: HEK293 cell membranes expressing mCB2, photoactivated
Procedure, shortened: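 Compound-free membranes were run in parallel as control. Incubated 30 min at 37°C, then UV-irradiated at 365 nm for 1 h on ice. Washed with 1% BSA TME, then plain TME. Followed by [3H]CP-55940 saturation binding.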

Chain of mCB2 receptor (P47936 whole entry): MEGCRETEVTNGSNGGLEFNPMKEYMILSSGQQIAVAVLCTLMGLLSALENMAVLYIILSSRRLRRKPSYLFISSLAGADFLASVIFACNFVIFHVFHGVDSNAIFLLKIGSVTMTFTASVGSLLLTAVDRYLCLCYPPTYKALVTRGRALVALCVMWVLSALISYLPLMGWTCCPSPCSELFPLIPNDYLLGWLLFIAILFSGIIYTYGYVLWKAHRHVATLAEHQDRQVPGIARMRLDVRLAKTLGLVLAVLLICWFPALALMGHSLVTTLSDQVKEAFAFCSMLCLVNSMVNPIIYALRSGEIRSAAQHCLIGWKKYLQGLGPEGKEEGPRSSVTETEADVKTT
Chain of hCB2 (P34972 whole entry): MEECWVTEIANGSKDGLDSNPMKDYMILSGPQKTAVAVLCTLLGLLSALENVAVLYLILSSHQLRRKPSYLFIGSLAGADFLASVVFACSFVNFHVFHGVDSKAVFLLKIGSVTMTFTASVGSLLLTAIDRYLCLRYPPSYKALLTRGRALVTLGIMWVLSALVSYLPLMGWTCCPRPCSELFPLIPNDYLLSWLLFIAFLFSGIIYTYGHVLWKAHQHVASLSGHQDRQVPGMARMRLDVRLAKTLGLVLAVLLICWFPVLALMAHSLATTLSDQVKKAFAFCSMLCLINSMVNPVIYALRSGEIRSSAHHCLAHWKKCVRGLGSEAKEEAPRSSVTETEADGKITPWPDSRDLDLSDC

SMILES	extent of labeling of hCB2 (hCB2)	ability to photolabel the mCB2 receptor (mCB2 receptor)
CC1(C)Oc2cc(C(=O)c3cccc(C(F)(F)F)c3)cc(O)c2[C@@H]2C[C@H](O)CC[C@H]21 [Compound 49]	30%	also labeled, however, less effectively
CC1(C)Oc2cc(C(=O)c3c[nH]c4ccccc34)cc(O)c2[C@@H]2C[C@H](O)CC[C@H]21 [Compound 50]	–	failed to label mCB2
